Test results taken from ChEMBL document CHEMBL4138258 (ACS Med Chem Lett, 2017).

Key:
Cannabinoid receptor 2 [1] = target: T1, Cannabinoid receptor 2 (Homo sapiens, UniProt P34972); experiment: Agonist activity at recombinant human CB2 receptor expressed in HEK293 cells assessed as increase in beta arrestin recruitment measured after 2 to 3 hrs by PathHunter assay; assay type: functional, cell-based
Cannabinoid receptor 1 [2] = target: T2, Cannabinoid receptor 1 (Homo sapiens, UniProt P21554); experiment: Agonist activity at recombinant human CB1 receptor expressed in HEK293 cells assessed as increase in beta arrestin recruitment measured after 2 to 3 hrs by PathHunter assay relative to CP55940; assay type: functional, cell-based
T2 sequence (P21554 whole entry): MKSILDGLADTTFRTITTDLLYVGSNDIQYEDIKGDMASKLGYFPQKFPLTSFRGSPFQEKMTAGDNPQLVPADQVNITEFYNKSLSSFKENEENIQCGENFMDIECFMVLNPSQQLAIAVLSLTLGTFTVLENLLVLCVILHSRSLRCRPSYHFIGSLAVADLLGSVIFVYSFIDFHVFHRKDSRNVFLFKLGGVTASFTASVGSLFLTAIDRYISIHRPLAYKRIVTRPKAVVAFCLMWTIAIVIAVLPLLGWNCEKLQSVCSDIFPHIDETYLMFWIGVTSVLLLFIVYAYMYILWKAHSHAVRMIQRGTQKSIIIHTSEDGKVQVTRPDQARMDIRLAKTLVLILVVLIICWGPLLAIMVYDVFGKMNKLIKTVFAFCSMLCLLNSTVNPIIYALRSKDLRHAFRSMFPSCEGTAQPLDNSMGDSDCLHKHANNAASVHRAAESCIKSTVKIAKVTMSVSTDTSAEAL
Summary of the method: (§1)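 Beta-arrestin recruitment EC50 is the mean of three or more independent experiments (logSD < 0.4). Intrinsic activity (Emax) is expressed relative to CP-55,940 set at 100.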

[3] = target: T3, Cannabinoid receptor 2 (Rattus norvegicus) (UniProt Q9QZN9); experiment: Agonist activity at recombinant rat CB2 receptor expressed in HEK293 cells assessed as increase in beta arrestin recruitment measured after 2 to 3 hrs by PathHunter assay relative to CP55940; assay type: functional, cell-based; summary of the method: as §1
T3 sequence (whole entry): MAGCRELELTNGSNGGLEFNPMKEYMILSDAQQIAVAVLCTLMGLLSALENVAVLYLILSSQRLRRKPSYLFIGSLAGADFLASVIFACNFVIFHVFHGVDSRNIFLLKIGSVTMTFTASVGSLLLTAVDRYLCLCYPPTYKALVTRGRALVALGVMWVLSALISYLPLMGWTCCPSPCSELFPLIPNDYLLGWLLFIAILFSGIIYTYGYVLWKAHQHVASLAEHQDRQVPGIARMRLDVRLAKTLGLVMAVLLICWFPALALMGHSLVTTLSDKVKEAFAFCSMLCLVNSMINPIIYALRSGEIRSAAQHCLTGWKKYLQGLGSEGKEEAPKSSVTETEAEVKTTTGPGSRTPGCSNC

[4] = target: Cannabinoid receptor 1 (Rattus norvegicus) (UniProt P20272); experiment: Agonist activity at recombinant rat CB1 receptor expressed in HEK293 cells assessed as increase in beta arrestin recruitment measured after 2 to 3 hrs by PathHunter assay relative to CP55940; assay type: functional, cell-based; summary of the method: as §1
Chain of Cannabinoid receptor 1 (Rattus norvegicus) (P20272 whole entry): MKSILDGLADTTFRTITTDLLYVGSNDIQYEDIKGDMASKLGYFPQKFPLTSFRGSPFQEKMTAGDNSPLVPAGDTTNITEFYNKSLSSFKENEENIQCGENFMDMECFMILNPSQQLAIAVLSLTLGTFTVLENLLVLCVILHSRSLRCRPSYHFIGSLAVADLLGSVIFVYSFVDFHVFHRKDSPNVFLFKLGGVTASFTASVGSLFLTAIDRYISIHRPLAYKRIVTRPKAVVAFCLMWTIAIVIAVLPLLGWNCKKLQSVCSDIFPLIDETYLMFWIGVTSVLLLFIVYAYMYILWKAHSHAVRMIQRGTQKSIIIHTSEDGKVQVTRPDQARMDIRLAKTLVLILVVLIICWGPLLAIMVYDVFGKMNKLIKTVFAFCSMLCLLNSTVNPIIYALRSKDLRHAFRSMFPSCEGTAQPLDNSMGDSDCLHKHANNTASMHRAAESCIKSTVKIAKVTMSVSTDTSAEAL

[5] = Half life in rat liver microsomes; assay type: ADME, microsome
Cannabinoid receptor 1 [6] = target: Cannabinoid receptor 1 (Rattus norvegicus, UniProt P20272); experiment: Agonist activity at recombinant rat CB1 receptor expressed in HEK293 cells assessed as increase in beta arrestin recruitment measured after 2 to 3 hrs by PathHunter assay; assay type: functional, cell-based
Chain of Cannabinoid receptor 1 (Rattus norvegicus, UniProt P20272) (P20272 whole entry): as above

Cannabinoid receptor 2 [7] = target: T4, Cannabinoid receptor 2 (Rattus norvegicus, UniProt Q9QZN9); experiment: Agonist activity at recombinant rat CB2 receptor expressed in HEK293 cells assessed as increase in beta arrestin recruitment measured after 2 to 3 hrs by PathHunter assay; assay type: functional, cell-based
T4 sequence (Q9QZN9 whole entry): T3 sequence (whole entry)

Cannabinoid receptor 1 [8] = target: T2, Cannabinoid receptor 1; experiment: Agonist activity at recombinant human CB1 receptor expressed in HEK293 cells assessed as increase in beta arrestin recruitment measured after 2 to 3 hrs by PathHunter assay; assay type: functional, cell-based
[9] = Half life in human liver microsomes; assay type: ADME, microsome
Cannabinoid receptor 2 [10] = target: T1, Cannabinoid receptor 2; experiment: Agonist activity at recombinant human CB2 receptor expressed in HEK293 cells assessed as increase in beta arrestin recruitment measured after 2 to 3 hrs by PathHunter assay relative to CP55940; assay type: functional, cell-based

T1 sequence (P34972 whole entry): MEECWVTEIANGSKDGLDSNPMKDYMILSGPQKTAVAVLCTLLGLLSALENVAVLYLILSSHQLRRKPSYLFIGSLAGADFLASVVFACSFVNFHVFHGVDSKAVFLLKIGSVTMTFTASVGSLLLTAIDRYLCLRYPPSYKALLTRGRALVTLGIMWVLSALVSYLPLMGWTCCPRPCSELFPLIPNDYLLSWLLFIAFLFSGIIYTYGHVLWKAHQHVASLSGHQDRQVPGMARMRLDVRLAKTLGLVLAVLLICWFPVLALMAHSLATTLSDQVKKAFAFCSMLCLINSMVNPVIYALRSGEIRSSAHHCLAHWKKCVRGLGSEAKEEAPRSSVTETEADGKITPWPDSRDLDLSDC

CC(C)(C)[C@@H](CF)NC(=O)c1nn(-c2c[n+]([O-])ccn2)c2c1C[C@@H]1C[C@H]21
EC50 (Cannabinoid receptor 2 [1]): 1.2 nM | Emax (Cannabinoid receptor 1 [2]): 105% | Emax [3]: 97% | Emax [4]: 107% | half-life [5]: > 60 min | EC50 (Cannabinoid receptor 1 [6]): 840 nM | EC50 (Cannabinoid receptor 2 [7]): 1.5 nM | EC50 (Cannabinoid receptor 1 [8]): 1100 nM | half-life [9]: > 60 min | Emax (Cannabinoid receptor 2 [10]): 107%
